Source: PubChem
Beta apoptosis = blocks beta cell apoptosis. INS-1E cytokine-induced death, ATP luminescence, 48 h; percent of positive-control rescue, neutral wells zero. actives 0.8% (n = 300,000). protection from apoptosis, % (no concentration beside the values). AID 435005;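 active = Every replicate reaches about 75%, or at least half do and their mean reaches it too, limit read from the data; inconclusive = At least half of replicates reach the limit but their mean does not; inactive = Under half of replicates reach the limit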;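 note: 0% = cytokine-treated negative control wells and 100% = positive control rescue; higher means more ATP so stronger rescue from cytokine killing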
T cruzi repl = blocks replication of Trypanosoma cruzi | actives 1.4% (n = 300,000) | inhibition, % (no concentration beside the values) | T. cruzi beta-gal in NIH3T3, luminescence, 90 h;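 active = mean inhibition across valid replicates above about 55%, limit read from the data; inconclusive = mean below that limit but half or more replicates reach it; inactive = mean below it, under half of replicates reach it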;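 note: signal also drops with host cell toxicity which is not excluded here; 0% = plate median of DMSO wells and 100% = zero luminescence signal; higher percent means less beta-gal luminescence so fewer parasites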
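Material: NIH/3T3 host cells with β-galactosidase reporter T. cruzi; Input: 5,000 host fibroblasts per well; Medium: DMEM, 2% fetal bovine serum; Compound: 50 nL DMSO compound solution per well; Schedule: 3 h host attachment, then at least 90 h co-culture; Detection: luminescent β-galactosidase signal after 60 min lysis.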
GRIN3A LBD mod = modulates the human NR3A ligand-binding domain | AID 1259313 | actives 2.5% (n = 340,000) | Tm shift relative to glycine control, % at 25 µM | NR3A LBD differential scanning fluorimetry, Tm shift; 0% = protein alone, 100% = glycine-bound protein;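 active = melting temperature shift of at least 10% of the positive control shift, at one fixed dose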
CSC inhib = cancer stem cell inhibition. actives 1.1% (n = 300,000). cancer stem cell-like cells viability, luminescence. inhibition, % at 7.5 µM; in the data active = inhibition above about 75%; inconclusive = no clear call, values can overlap the other calls; tested in HMLE shEcad cells
CHOP inh = inhibitors of CHOP induction in ER stress response; CHO-K1 CHOP-promoter luciferase, tunicamycin-induced, 15-18 h; actives 3.8% (n = 220,000); inhibition, % at 10 µM;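 active = compounds that reduced the stress-induced luciferase reporter signal by more than about 70% of percent inhibition, limit read from the data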;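 note: 0% = tunicamycin plus vehicle and 100% = wells without tunicamycin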
PREPL inh = inhibits the human prolyl oligopeptidase-like enzyme; actives 0.68% (n = 320,000); recombinant PREPL, fluorescence polarization activity-based probe; inhibition, % at 5.96 µM; Q4J6C6; in the data active = inhibition above about 43%;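 note: 0% = enzyme with DMSO and 100% = wells lacking enzyme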
Target sequence (Q4J6C6 whole entry, looked up): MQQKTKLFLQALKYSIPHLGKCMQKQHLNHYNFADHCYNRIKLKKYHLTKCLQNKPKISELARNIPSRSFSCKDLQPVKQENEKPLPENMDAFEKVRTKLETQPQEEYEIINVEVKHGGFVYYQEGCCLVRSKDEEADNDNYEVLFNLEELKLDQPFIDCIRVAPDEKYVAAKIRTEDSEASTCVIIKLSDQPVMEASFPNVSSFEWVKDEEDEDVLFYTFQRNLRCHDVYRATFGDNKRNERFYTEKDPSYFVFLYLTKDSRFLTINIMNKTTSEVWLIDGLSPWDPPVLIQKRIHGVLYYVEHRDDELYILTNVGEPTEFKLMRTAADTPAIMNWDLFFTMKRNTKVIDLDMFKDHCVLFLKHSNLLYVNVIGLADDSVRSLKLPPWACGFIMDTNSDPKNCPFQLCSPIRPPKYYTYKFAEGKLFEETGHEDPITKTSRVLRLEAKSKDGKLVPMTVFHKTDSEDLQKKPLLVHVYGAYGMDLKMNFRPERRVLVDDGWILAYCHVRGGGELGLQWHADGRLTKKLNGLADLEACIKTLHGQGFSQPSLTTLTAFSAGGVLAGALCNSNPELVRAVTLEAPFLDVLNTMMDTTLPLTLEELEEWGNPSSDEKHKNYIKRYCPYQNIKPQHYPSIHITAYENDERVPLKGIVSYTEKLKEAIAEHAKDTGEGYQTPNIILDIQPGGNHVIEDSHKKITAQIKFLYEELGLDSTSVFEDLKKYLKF
Active calls of the source: *; ? = inconclusive; . = no result shown; ! = repeats disagree. Most compounds without a hit are left out; they make up all but 6.7% or so of the library.

SMILES | Beta apoptosis | T cruzi repl | GRIN3A LBD mod | CSC inhib | CHOP inh | PREPL inh
COc1ccccc1OCC(=O)NNc1c2ccccc2nc2ccccc12 | 8 | 32 | 0 | 1 | 7 | 22
COC1(OC)N=C(N)C2(C#N)C(c3ccc(F)cc3)C12C#N (centres undefined) | 1 | -6 | 0 | -10 | -8 | -7
COc1ccc(Cl)cc1N(C)C(=O)CCc1nc(-c2ccc(C)cc2)no1 | -10 | 23 | -8 | -7 | 13 | -3
NCCNc1ccc(C(=O)N2c3ccccc3Sc3ccccc32)cc1[N+](=O)[O-] | 24 | -1 | -2 | 92* | . | -14
CC(C)CCN1CCN(C2CCN(c3ccc4c(c3)OCO4)CC2)CC1CCO (centres undefined) | -1 | 66* | -6 | 50 | 13 | 13
Cc1cc(NS(=O)(=O)c2ccc(NC(=S)NC(=O)c3cccc(S(=O)(=O)N(C)C)c3)cc2)no1 | -4 | -2 | 1 | -10 | -1 | 1
Cc1ccc(C(C)C)c(OCCNCCc2ccccc2)c1 | 36 | 48 | -1 | 56 | . | -16
c1cnc2ccc(C(c3nnnn3C3CCCC3)N3CCN4CCCC4C3)cc2c1 (centres undefined) | -5 | -1 | -2 | 6 | 5 | 8
CCCCn1c(N)c(N(CC(C)C)C(=O)CSCc2ccc(Cl)c(Cl)c2)c(=O)[nH]c1=O | -2 | 3 | -5 | -4 | . | 23
Cc1cccc(N2CCN(C(=O)C3CCCCC3)CC2)c1C | 7 | 9 | -1 | 6 | 96* | 11
CCCNC(=O)c1ccc(N2CCC3(CC2)CC(c2cccc(Br)c2)=NO3)c(NC(=O)c2ccccc2)c1 | 14 | 57* | 2 | 11 | . | 4
O=S(=O)(c1cccc(NC(=S)N2CCN(c3cccc(Cl)c3)CC2)c1)C(F)F | -2 | 19 | 26* | 16 | 70* | -14
C=CCc1cccc(/C=N/NC(=O)CNc2cccc3ccccc23)c1O | . | 38 | 30* | 64 | 41 | 4
O=S(=O)(c1ccc(S(=O)(=O)N2CCC(O)CC2)cc1)N1CCCC1 | -4 | -3 | -1 | . | . | -1
COc1ccc(C(=O)Nc2ccc(NC(=O)c3cccc(F)c3)cn2)cc1 | -3 | 6 | 2 | 0 | . | -5
CCOC(=O)c1c(OCC)[nH]c2ccc(O)cc12 | -3 | -9 | -15 | -9 | 72* | 7
S=C(Nc1ccc(Br)cc1)N1CCn2cccc2C1c1cccnc1 (centres undefined) | . | 79* | -25 | . | 30 | .
Cc1ccc(NC(=O)c2ccc3c(c2)N(CC(=O)NC(C)C)C(=O)C(C)(C)O3)cc1 | -4 | -13 | -1 | -8 | . | 3
CCCCN=Cc1c(C)[nH]n(-c2ccccc2)c1=S | -3 | 3 | -12 | 17 | 43 | 2
Oc1c(CN2CCN(c3ccccn3)CC2)cc(Cl)c2cccnc12 | 109* | 75* | -3 | ? | . | 34
NNC(=O)CCc1nc2ccccc2[nH]1 | -3 | -3 | . | -11 | 16 | 3
Cn1c(=NC(=O)CCl)sc2ccccc21 | -6 | 62* | 1 | 10 | . | 10
CCSc1nc(=S)n(Cc2ccccc2)c(C)c1C(C)=O | -6 | -3 | -3 | 4 | 3 | -2
Cc1cc(-c2nnc(SCC(=O)Nc3ccc(Br)cc3F)n2N)n[nH]1 | -3 | -4 | -2 | -4 | . | -3
COc1cc(/C=C2/C(=O)ON=C2c2ccccc2)ccc1O | -6 | 5 | 11* | -3 | 67 | -10
SMILES | Beta apoptosis | T cruzi repl | GRIN3A LBD mod | CSC inhib | CHOP inh | PREPL inh
Cc1ccc(OCCNC(=O)C(=O)NCc2ccco2)cc1 | 2 | -47 | -4 | . | 15 | -3
Cc1ccc(S(=O)(=O)N2CCN(S(=O)(=O)c3ccccc3Br)C2=O)cc1 | . | . | 2 | . | . | .
COc1ccc(N(CC(=O)Nc2ccc(OC)c(Cl)c2)S(=O)(=O)c2c(C)noc2C)cc1 | 15 | 33 | 1 | 14 | 67 | 6
C/C(=C\c1ccco1)C1C(C#N)=C(N)Oc2n[nH]c(-c3ccccc3)c21 (centres undefined) | -3 | -27 | -20 | -18 | 24 | -22
O=C(c1ccc(Cn2cc([N+](=O)[O-])cn2)o1)N1N=C(C(F)F)CC1(O)C(F)F (centres undefined) | -3 | 11 | 0 | . | 27 | 19
COc1ccc(C(=O)N2CCCC(Nc3ccc(F)cc3)C2)cc1F (centres undefined) | -4 | -6 | 2 | -6 | . | 15
Cc1nn(Cc2cccc(F)c2)c(C)c1NC(=O)c1c(Cl)cnn1C | -1 | -6 | -6 | -12 | -6 | 0
CC(=O)NC(C)c1cc(Cl)c2cccnc2c1O (centres undefined) | 92* | . | -3 | 47 | . | -2
Cc1ccc(-n2cc(CN(C)Cc3ncc[nH]3)c(-c3cccc(C)c3)n2)cc1 | 30 | 58* | -2 | 7 | 22 | -3
Cc1nc2cc(C)c(C)cc2s1 | 2 | 6 | -1 | . | 0 | 4
Oc1ccc(N=Cc2ccc(-c3cccs3)s2)cc1 | . | -13 | 27* | 28 | -21 | 22
O=C(c1cc([N+](=O)[O-])cc([N+](=O)[O-])c1)N(Cc1nnc(-c2ccccc2Cl)o1)C1CC1 | 16 | 75* | -3 | 29 | -5 | 42
Cc1ccc(C(=O)COC(=O)c2cccc(NC(=O)c3ccc([N+](=O)[O-])cc3[N+](=O)[O-])c2)cc1 | 8 | 71* | 1 | 15 | 8 | 13
O=C1OC(c2ccc(F)cc2)=C/C1=C\c1ccc([N+](=O)[O-])o1 | 4 | 66* | . | 50 | 25 | 0
COCCNC(=S)N/N=C(\C)c1ccccc1O | 17 | 17 | 6 | -5 | -118 | -2
O=C(CCSc1ccccc1)Nc1ccc(OCc2ccccc2)cc1 | 3 | 17 | -8 | -1 | 75* | 7
COc1ccc(NC(=S)N(CCN2CCOCC2)Cc2cc3cc4c(cc3[nH]c2=O)OCCO4)cc1 | 3 | 10 | 0 | 8 | 8 | 16
CSc1nc2ccc3nc(NC(=O)c4cccs4)sc3c2s1 | 6 | -17 | 28* | 45 | -23 | 0
COc1cc2c(cc1NC(=O)CN(C)Cc1nc3ccccc3c(=O)[nH]1)oc1ccccc12 | 10 | 6 | -4 | 20 | 74* | -19
Cc1nc(C(=O)NNC(=O)c2c(-c3c(Cl)cccc3Cl)noc2C)cs1 | 86* | -11 | 1 | 35 | 28 | -4
COc1ccc(NC(=O)/C=C/c2cc(Br)ccc2OC)cc1 | 0 | 30 | 15* | 3 | 14 | 9
C=CCN1C(=O)c2ccc(C(=O)OCC(=O)Nc3ccc(S(N)(=O)=O)cc3)cc2C1=O | 1 | -3 | 17* | -22 | . | -9
O=C(O)c1cccc(NC2=C(Cl)C(=O)c3ccccc3C2=O)c1 | . | 64* | 1 | . | -72 | .
